Experimental data pooled from the literature.

SMILES | assay | system | conditions | quantity | value
COc1cc(N2CC[C@@]3(O)C(=O)c4cc(C)c(C)cc4N=C23)ccn1 | – | PBS | pH 7.4 | solubility | 42 µM
CC[C@H](C)[C@@H]1NC(=O)CNC(=O)[C@@H](CC(C)C)NC(=O)[C@@H](C(C)C)NC(=O)[C@H]2CCCN2C(=O)[C@@H](CC(C)C)NC(=O)[C@H](Cc2ccccc2)NC(=O)[C@@H]2CCCN2C(=O)[C@H](CC(C)C)NC(=O)[C@H](CO)NC(=O)CNC(=O)[C@H]([C@@H](C)O)NC1=O | – | aqueous buffer | 18 h, pH 7.4 | solubility | 692 µM
CCC(CNc1nc(-c2cn3ccnc3cc2C)nc2ccccc12)c1ccccc1 (centres unmarked) | – | water | – | solubility | 1.3 µM
c1cc(-c2ccc3ncnc(Nc4ncco4)c3c2)cc(N2C[C@H]3C[C@@H]2CO3)c1 | – | aqueous buffer | pH 7.4, 25 °C | solubility | 6 µM
Oc1ccccc1C=Nc1ccccc1N=Cc1ccccc1O.[Ga+3] | – | water | – | solubility | < 100 µg/mL
CC(C)C[C@@H]1NC(=O)[C@H](CCC(=O)O)NC(=O)[C@H]2CCCN2C(=O)[C@@H](N)CSSC[C@@H](C(=O)O)NC(=O)[C@H]2CCCN2C(=O)[C@@H](Cc2ccccc2)NC(=O)[C@H](CC(C)C)NC(=O)[C@H]([C@@H](C)O)NC(=O)[C@H](C(C)C)NC1=O | – | aqueous buffer | 18 h, pH 7.4 | thermodynamic solubility | 679 µM
CN(C)CCOc1ccc(C=Nc2ccccc2N=Cc2ccc(OCCN(C)C)cc2O)c(O)c1.[Ga+3] | – | water | – | solubility | > 50000 µg/mL
COc1cc(C(=O)c2nc(-c3cccc4[nH]ccc34)c[nH]2)cc(OC)c1OC | – | PBS | pH 7.4 | thermodynamic solubility | 5.25 µM
O=C1NC2(CCC2)C(=O)N1c1ccc(F)c(C(F)(F)F)c1 | nephelometry | aqueous buffer | – | kinetic solubility | ≤ 50 µg/mL
CC(C)C[C@H]1C(=O)N2CCC[C@H]2C(=O)N[C@@H](CC(N)=O)C(=O)N[C@H](Cc2ccc(O)cc2)C(=O)N[C@H]([C@H](C)O)C(=O)N[C@@H](Cc2ccc(O)cc2)C(=O)N[C@H](C(=O)O)CSSC[C@H](N)C(=O)N[C@@H](Cc2ccccc2)C(=O)N[C@@H](C(C)C)C(=O)N1C | – | aqueous buffer | 18 h, pH 7.4 | thermodynamic solubility | 760 µM
Cc1ccc2c(c1)C(=O)C1(O)CCN(c3ccccc3)C1=N2 (centres unmarked) | – | PBS | pH 7.4 | solubility | 21 µM
CC1(CC(F)(F)F)NC(=O)N(c2ccc(F)c(C(F)(F)F)c2)C1=O (centres unmarked) | nephelometry | aqueous buffer | – | kinetic solubility | ≤ 50 µg/mL
CCCSc1ccc2nc(NC(=O)OC)[nH]c2c1 | – | simulated gastric fluid | 24 h, pH 1.2, 37 °C, acidic | thermodynamic solubility | ~300 µg/mL
CC(C)C[C@H]1C(=O)N[C@H]([C@H](C)O)C(=O)N[C@@H](C)C(=O)N[C@@H](Cc2ccccc2)C(=O)N[C@H](C(=O)O)CSSC[C@H](N)C(=O)N2CCC[C@@H]2C(=O)N[C@@H](CCC(=O)O)C(=O)N[C@@H](C(C)C)C(=O)N2CCC[C@H]2C(=O)N1C | – | aqueous buffer | 18 h, pH 7.4 | solubility | 692 µM
